Compound activity (PubChem BioAssay)
Xi reactivation – activators of inactive X chromosome reactivation, primary screen, imaging, XiGFP fibroblasts, GFP high-content imaging, set 2 | actives 0.055% (n = 360,000) | AID 743238, 2013 | activation, % at 7.58 µM | XiGFP mouse fibroblasts, % GFP-positive cells imaging, 3 d; cells co-treated with 5-aza-dC sensitizer; scaled so ellipticine positive control = 100%;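 active = mean normalized replicate activation at least 10% and every replicate at or above 10%; inconclusive = only one of the two criteria met; inactive = mean below 10% and not all replicates reach 10%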;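 note: 0% = median of on-plate neutral control wells and 100% = ellipticine 6 µM median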
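System: XiGFP fibroblasts, SV40-immortalized. Medium: DMEM plus 5-aza-dC sensitizer. Doses: single point. Timing: 3 d treatment, 15 min room-temperature fixation. Control set: ellipticine 6 µM.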
E-selectin induc – E-selectin induction in HUVECs, primary screen, imaging, HUVEC, immunofluorescence imaging, single point | activation, % at 7.58 µM | actives 0.37% (n = 260,000) | P16581 | normalized: neutral wells 0, TNF-alpha wells 100;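 active = mean E-selectin-positive cell signal at least 10% of the positive control, reached in at least 60% of replicates, without over 20% cell loss; inconclusive = no rule given, readout overlaps actives, possibly toxicity-flagged; inactive = the rest, including those meeting only one limit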
Target sequence (P16581 whole entry, looked up): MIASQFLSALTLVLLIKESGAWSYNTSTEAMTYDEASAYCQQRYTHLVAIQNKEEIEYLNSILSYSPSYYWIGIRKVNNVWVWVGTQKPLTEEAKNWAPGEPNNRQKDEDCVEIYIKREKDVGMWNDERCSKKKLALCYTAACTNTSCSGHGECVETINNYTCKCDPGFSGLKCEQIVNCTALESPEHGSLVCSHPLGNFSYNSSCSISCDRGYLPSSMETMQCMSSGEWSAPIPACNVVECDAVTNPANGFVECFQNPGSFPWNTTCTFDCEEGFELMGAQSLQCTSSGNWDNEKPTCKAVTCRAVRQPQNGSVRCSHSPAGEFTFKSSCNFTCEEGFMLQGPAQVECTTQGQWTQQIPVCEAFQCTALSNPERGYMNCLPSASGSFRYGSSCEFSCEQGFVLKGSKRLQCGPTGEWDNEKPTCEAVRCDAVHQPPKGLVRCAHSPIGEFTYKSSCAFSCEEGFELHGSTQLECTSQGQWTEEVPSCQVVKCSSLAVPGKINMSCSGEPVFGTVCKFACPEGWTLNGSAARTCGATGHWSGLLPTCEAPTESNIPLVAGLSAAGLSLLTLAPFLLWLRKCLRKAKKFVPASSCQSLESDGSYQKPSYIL
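Test system – human umbilical vein endothelial cells (HUVEC), E-selectin induction · Input – 3,000 HUVEC seeded per well · Buffer or medium – EGM-2, gelatin · Compound dosing – single-point compound dose · Detection – immunofluorescence imaging · Measure – percent E-selectin-positive cells · Controls – TNF-alpha high, DMSO low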
DENV2 CPE – inhibitors of DENV2 cytopathic effect, primary screen, cell-based, plate reader, single concentration; CPE inhibition, % at 9.99 µM; actives 1.7% (n = 350,000); DENV2-infected cells, cytopathic effect rescue; in the data active = CPE inhibition above about 20%, passing the limit was not always enough; inconclusive = no clear call, values can overlap the other calls; tested in BHK-21 cells;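 note: 0% = median of neutral control wells and 100% = median of positive control wells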
S100A4 MyoIIA – inhibitors of S100A4-myosin IIA peptide binding, primary screen, biochemical, fluorescence polarization, TAMRA-MyoIIA peptide. Protein S100-A4 (Homo sapiens), P26447. inhibition, % at 10.7 µM. actives 0.14% (n = 360,000). AID 652163, 2013;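 active = mean inhibition of at least 70% across replicates, with every replicate also reaching that level; inconclusive = mean inhibition reaches 70% but some replicates fall short; inactive = mean inhibition below 70%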
Target sequence (P26447 whole entry, looked up): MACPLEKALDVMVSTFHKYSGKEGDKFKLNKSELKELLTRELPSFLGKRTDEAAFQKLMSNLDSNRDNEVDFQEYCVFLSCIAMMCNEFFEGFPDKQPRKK
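Material: S100A4 monomer protein | Medium: HEPES pH 7.2 with CaCl2, KCl, NaCl, DTT, Triton | Reagent: Labelled myosin peptide probe, 5 nM | Doses: One dose per compound | Times: 5 min incubation before reading | Benchmarks: Neutral control DMSO, positive control TFP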
* marks the source's active call; other numbers are inactive results; ? = inconclusive; nt = no result shown. Hits are enriched below; roughly 2% of the tested compounds scored in any of these assays.

SMILES | Xi reactivation | E-selectin induc | DENV2 CPE | S100A4 MyoIIA
COc1ccc2c3c(n(C)c2c1)[C@@H](CO)N(Cc1ccc(F)cc1)CC31CN(CC2CCOCC2)C1 | 0.3 | -0.2 | 99.3* | nt
CCCc1nc2ccc(C(=O)OC)cn2c1Cc1ccccc1OC | 0.3 | 0.0 | 0.4 | 3.8
Cc1ccc(S(=O)(=O)Nc2ccc3c(c2)C(=O)N([C@@H](C)CO)C[C@H](C)[C@@H](CN(C)C(=O)NC(C)C)OCCCC[C@@H](C)O3)cc1 | 0.0 | 0.9 | 22.4* | 1.4
C[C@H](CO)N1C[C@H](C)[C@@H](CN(C)S(=O)(=O)c2ccccc2)OCCCC[C@H](C)Oc2ccc(NC(=O)Nc3ccc(F)cc3)cc2C1=O | 0.1 | 0.4 | 52.2* | -2.6
CNC[C@@H]1Oc2ccc(NS(=O)(=O)c3ccc(F)cc3)cc2C(=O)N([C@H](C)CO)C[C@@H]1C | -1.1 | nt | 53.5* | 4.4
CCOC(=O)Cc1csc(N/N=C/c2cccc([N+](=O)[O-])c2)n1 | 0.0 | nt | 29.2* | -1.8
Cc1ccccc1S(=O)(=O)N1CC[C@@H]2[C@@H](CO)Nc3ccc(-c4cccc(C#N)c4)cc3[C@@H]21 | 0.1 | -0.4 | 64.6* | nt
Cn1c(N)c(C(=O)COc2ccc(Cl)cc2Cl)c(=O)n(C)c1=O | 0.3 | 1.8 | -6.1 | 14.9
COc1ccc(S(=O)(=O)N(C)C[C@H]2Oc3ccc(NS(=O)(=O)c4c(C)noc4C)cc3C(=O)N([C@@H](C)CO)C[C@H]2C)cc1 | -1.1 | 403.8* | 14.3 | 4.2
Nc1ccc2ccccc2c1C(=O)c1ccccc1 | 0.3 | 0.1 | 57.0* | -1.6
CCCNC(=O)N1CC2(CCN(CC3CCCC3)CC2)c2c([nH]c3cc(OC)ccc23)[C@H]1CO | 0.2 | -0.2 | -0.5 | 2.8
O=C(N/N=C/c1cc(Br)c(O)c(Br)c1)c1cccnc1 | 0.0 | 0.4 | -0.9 | -0.7
C[C@@H]1CCCCO[C@H](CN(C)S(=O)(=O)c2ccccc2)[C@@H](C)CN([C@H](C)CO)C(=O)c2cc(NC(=O)Nc3ccccc3)ccc2O1 | 0.0 | nt | 7.5 | -0.7
C[C@@H]1CCCCO[C@@H](CN(C)C(=O)Nc2ccc(F)cc2)[C@@H](C)CN([C@@H](C)CO)C(=O)c2cc(NC(=O)Nc3ccc(F)cc3)ccc2O1 | 0.1 | nt | -16.8 | -9.1
CNC(=O)C[C@@H]1CC[C@@H]2[C@H](COc3ccc(NC(=O)c4ccc(C(F)(F)F)cc4)cc3C(=O)N2C)O1 | 0.3 | 0.3 | -2.7 | nt
O=C(c1ccccc1)N1[C@H](CO)[C@@H](c2ccccc2)C12CN(Cc1nccs1)C2 | 0.0 | 0.2 | 26.6* | 3.6
Cc1ccc(S(=O)(=O)Nc2ccc3c(c2)C(=O)N([C@H](C)CO)C[C@@H](C)[C@@H](CN(C)C(=O)NC(C)C)OCCCC[C@H](C)O3)cc1 | -0.1 | 0.3 | 11.2 | -3.7
CC1(C(=O)NS(=O)(=O)c2ccccc2)CCN1C(=O)Cc1cccs1 (stereo not drawn) | 0.0 | nt | ? | -0.8
Cc1oc(-c2cccc(Cl)c2)nc1CSCC(=O)O | 0.1 | -0.6 | ? | -2.9
Cc1noc(C)c1S(=O)(=O)Nc1cccc2c1O[C@H](CN(C)C(=O)NC(C)C)[C@H](C)CN([C@H](C)CO)C2=O | 0.0 | 0.0 | 2.6 | -4.6
C[C@H](CO)N1C[C@H](C)[C@H](CN(C)C(=O)C2CCC2)Oc2cc(-c3ccc(C(=O)N(C)C)cc3)ccc2S1(=O)=O | -0.4 | 0.2 | -5.4 | -5.8
COc1ccc(CC(=O)Nc2ccc(S(=O)(=O)Nc3cc(C)nc(C)n3)cc2)cc1OC | 0.1 | 0.1 | 29.6* | -15.0
CC(C(=O)NC1CCCCCC1)n1cc([N+](=O)[O-])cn1 (stereo not drawn) | 0.1 | -0.1 | -1.9 | 0.1
Cc1[nH]c2ccc(F)cc2c1CCN(Cc1ccncc1)C(=S)Nc1ccccc1 | 0.0 | 0.4 | ? | 2.1
O=C(NNCc1ccc(O)cc1)c1ccccc1Cl | 0.0 | nt | 74.9* | -2.7
SMILES | Xi reactivation | E-selectin induc | DENV2 CPE | S100A4 MyoIIA
CCS(=O)(=O)N1CC2(C1)[C@H](c1ccccc1)[C@@H](CO)N2C(=O)C1CCCC1 | 0.1 | -0.1 | -0.8 | 8.9
C[C@@H]1CCCCO[C@H](CN(C)C)[C@H](C)CN([C@H](C)CO)C(=O)c2cc(NC(=O)Nc3cccc4ccccc34)ccc2O1 | 0.0 | 0.0 | 74.0* | -3.2
CC(C)NC(=O)N(C)C[C@H]1OCc2cn(nn2)CCCC(=O)N([C@@H](C)CO)C[C@@H]1C | -0.2 | -0.2 | 32.4* | 23.7
C[C@H]1CN([C@@H](C)CO)C(=O)CCCn2cc(nn2)CO[C@@H]1CN(C)S(C)(=O)=O | 0.2 | -0.1 | -11.0 | 0.8
Cc1ccc(S(=O)(=O)N(C)C[C@@H]2OCCCC[C@H](C)Oc3ccc(NS(=O)(=O)c4c(C)noc4C)cc3C(=O)N([C@@H](C)CO)C[C@H]2C)cc1 | 0.0 | nt | -2.9 | -16.6
O=C(C[C@H]1C[C@H]2c3cc(NC(=O)Nc4ccccc4)ccc3O[C@H]2[C@H](CO)O1)NCc1ccncc1 | 0.4 | -0.2 | 62.2* | 2.4
C[C@H](CO)N1C[C@H](C)[C@@H](CN(C)Cc2ccc(Cl)c(Cl)c2)OCCCC[C@H](C)Oc2ccc(N(C)C)cc2C1=O | -0.9 | 0.5 | 30.2* | -7.0
C[C@@H]1CN([C@H](C)CO)C(=O)Cc2cc(NC(=O)Nc3ccc(C(F)(F)F)cc3)ccc2O[C@H]1CN(C)Cc1ccc(C(=O)O)cc1 | -0.8 | nt | 24.2* | 2.6
C[C@H](CO)N1C[C@H](C)[C@@H](CN(C)Cc2ccc(Oc3ccccc3)cc2)Oc2ccc(NC(=O)Nc3ccc(C(F)(F)F)cc3)cc2CC1=O | -0.1 | 35.8* | -3.6 | nt
C[C@@H]1CN([C@@H](C)CO)C(=O)CCCn2cc(nn2)CO[C@@H]1CN(C)S(=O)(=O)c1ccc(Cl)cc1 | 0.4 | -0.1 | nt | nt
CN(C[C@@H]1[C@@H](c2ccccc2)[C@H](CO)N1C(=O)C1CC1)C(=O)c1ccccn1 | 0.1 | 0.1 | 54.0* | nt
CCNC(=O)N(C)C[C@H]1N[C@@](CC)(C(=O)OC)[C@H]2C(=O)N(Cc3ccccc3)C(=O)[C@@H]12 | 0.5 | nt | 28.6* | -1.5
Cc1ccc(S(=O)(=O)N(c2nc(NC(C)C)nc(NC(C)C)n2)n2cnnc2)cc1 | 0.0 | nt | 24.2* | -2.4
COc1ccc(CCNS(=O)(=O)c2ccc3c(c2)NC(=O)CS3)cc1OC | 0.2 | 114.2* | ? | -0.9
O=C(N[C@H](CO)Cc1ccccc1)c1ccco1 | 0.1 | 0.1 | nt | nt
Cc1ccccc1C(=O)N1CCC2CC1c1cc(-c3ccc(F)cc3)ccc12 (stereo not drawn) | 0.2 | -0.1 | ? | -13.7
Cc1oc(-c2ccccc2Cl)nc1CSCC(=O)O | 0.0 | 0.2 | -10.4 | 186.3*
